This is one part of a sample in which hits are shown more often than they occur.
697 NFkB inh = lowers PMA/ionomycin-induced NF-kB signal in 697 B cells | inhibition, % at 4 µM | actives 0.33% (n = 330,000) | AID 435022 | 697 B-cell NF-kB luciferase reporter, 16 h; in the data active = inhibition above about 35%
CHOP UPR activ = apoptotic UPR (CHOP) activation; CHO-CHOP luciferase reporter, luminescence; percent of tunicamycin response over DMSO baseline; activation, % at 10 µM; actives 0.34% (n = 330,000);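 active = at 10 µM dose, activation of 40% or more, normalized to positive control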;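 also: 100% = tunicamycin at 10 µg/mL and 0% = DMSO alone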
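Assay system: CHO-CHOP cells, stable luciferase reporter of PERK-eIF2a-CHOP signalling / Buffer or medium: F12 plus 10% serum / Compound dosing: one dose, 10 µM in 0.5% DMSO / Times: 6 h compound treatment, 37 °C / Technique: luciferase luminescence / Read-out: % reporter activation, DMSO baseline versus tunicamycin full activation / Benchmarks: tunicamycin and DMSO controls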
CHOP inhibitor = CHOP inhibition in unfolded protein response. CHO-K1 CHOP-promoter luciferase, tunicamycin-induced, 15-18 h. inhibition, % at 10 µM. actives 3.8% (n = 220,000);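 active = compounds that reduced the stress-induced luciferase reporter signal by more than about 70% of percent inhibition, limit read from the data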;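 also: 0% = tunicamycin plus vehicle and 100% = wells without tunicamycin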
XBP1 UPR activ = adaptive UPR (XBP1) activation. CHO-XBP1 luciferase reporter, IRE1-XBP1 UPR activation, luminescence; percent of tunicamycin response, DMSO as zero. activation, % at 20 µM. actives 0.33% (n = 330,000). AID 463104;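 active = versus positive control, 20 µM dose yields 30% or more activation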;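 also: 100% = tunicamycin at 10 µg/mL and 0% = DMSO only wells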
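Material: CHO cell line with stable XBP1 luciferase reporter; schedule: 16-18 h cell attachment at 37 °C, then 6 h compound exposure; signal: glow luminescence from Steady-Glo reagent; medium: serum-containing F12 medium, 10% FBS; benchmarks: tunicamycin 10 µg/mL and vehicle-only wells; read-out: percent activation relative to tunicamycin reference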
Jurkat NFkB inh = inhibitors of the PMA/ionomycin-induced NF-kB reporter in Jurkat cells | PMA/ionomycin-induced NF-kB luciferase reporter, luminescence | inhibition, % at 4 µM | actives 0.53% (n = 330,000) | AID 435003; in the data active = inhibition above about 50%
* hit, by the source's call; . = no result given.

SMILES	697 NFkB inh	CHOP UPR activ	CHOP inhibitor	XBP1 UPR activ	Jurkat NFkB inh
O=C(OCn1ncc(Cl)c(Cl)c1=O)c1ccccc1Cl	.	.	107.4*	.	.
C/C(CC(=O)Nc1ccc(OCc2ccccc2)cc1)=N\NC(=O)C(=O)Nc1cccc(C)c1	-16.1	0.2	93.9*	2.0	-25.2
Cc1n[nH]c(=S)n1/N=C/c1ccc(OCc2ccc(Cl)cc2Cl)cc1	-68.6	5.0	28.5	1.9	-66.6
Clc1ccc2nc(-c3ccncc3)cc(-c3ccccc3)c2c1	21.5	-2.5	54.9	3.5	3.0
CCCCCCOc1ccc(N2C(=O)CC(N3CCN(CCN=CC4=C(O)CC(C)(C)CC4=O)CC3)C2=O)cc1 (centres undefined)	-4.3	1.5	37.1	3.0	2.3
CCOC(=O)c1cnc2ccc(C)cc2c1Nc1ccc(N2CCOCC2)cc1	-39.1	1.4	72.4*	-1.8	3.0
Cc1cc(C)c(C)c(S(=O)(=O)N2CCC(C(=O)N3CC(C)CC(C)C3)CC2)c1C (centres undefined)	-1.5	-0.2	.	-0.9	30.3
CN1c2ccccc2C(C)(C)C12C=Nc1c(ccc3ccccc13)O2 (centres undefined)	-145.7	6.0	-26.9	-2.5	-50.2
N#CC1=C(N)c2ccccc2CC12CCCCC2	-16.6	-0.9	78.0*	-1.9	-4.3
Cc1c(C(=O)Nc2ccc(F)cc2)oc2ccc(S(=O)(=O)N3CCC4(CC3)OCCO4)cc12	-94.8	1.6	71.4*	2.3	6.9
Cc1cc(C)n(-c2nc3ccccc3nc2N2CCC(C)CC2)n1	-25.8	0.0	32.3	-0.3	-7.6
O=C1C=CC(=O)N1c1ccc(O)cc1	-20.6	1.6	4.9	-4.0	-3.7
Cc1nn(CC(=O)N2CCC(C)CC2)c(=O)c2nn(-c3ccccc3)c(C)c12	-13.4	-2.1	.	-4.3	15.8
Cc1cnc(C(=O)Nc2ccc(C)c(S(=O)(=O)N3CCCCCC3)c2)cn1	-12.1	-0.8	.	-1.6	-2.4
COc1ccccc1/C=C/C=N/n1c(C2CCCCC2)n[nH]c1=S	-24.2	2.0	93.5*	3.1	7.3
Cc1nonc1CC(=O)NC1CCCc2c1cnn2-c1ccc(F)cc1F (centres undefined)	-6.6	-0.3	.	-8.1	8.3
O=C(CNC(=O)c1ccc(Cl)cc1)OCn1nnc2ccccc2c1=O	8.0	-0.5	.	-1.6	-4.0
O=c1c2ccccc2nc2n1CCS2(=O)=O	17.0	1.1	83.7*	-5.9	13.5
Cc1cccc2c1[nH]c1nc(N/N=C\c3ccco3)nnc12	13.8	4.5	85.3*	0.8	11.7
NCCS(=O)O	.	.	18.0	.	.
S=C(NCc1ccco1)N1CCN(Cc2ccc(Cl)cc2Cl)CC1	4.2	-3.4	74.1*	-4.7	-4.0
CCCCCNC(=O)c1ccc2c(=O)n(CC3CCCO3)c(=S)[nH]c2c1 (centres undefined)	23.8	-0.4	10.2	-3.0	-4.3
COCCCN=C1NN=C(c2cc(C)n(Cc3ccco3)c2C)CS1	-129.7	-4.5	11.1	-2.7	13.4
NCC12CC3CC(C1)CC(c1ccc(Cl)cc1)(C3)C2	12.0	3.9	17.6	10.2	24.4
CCCC1Cc2c(sc3nc(SC)nc(N)c23)CO1 (centres undefined)	-5.8	2.0	74.5*	-1.1	-0.3
SMILES	697 NFkB inh	CHOP UPR activ	CHOP inhibitor	XBP1 UPR activ	Jurkat NFkB inh
CCOC(=O)c1cnc(-n2nc(C)cc2C)nc1NNc1cc(-c2ccccc2)nc(C)n1	-37.4	14.0	74.3*	-3.1	4.9
O=C1NC(Cc2c[nH]c3ccccc23)C(=O)N1Cc1ccc(CN2C(=O)NC(Cc3c[nH]c4ccccc34)C2=O)cc1 (centres undefined)	8.9	-0.5	2.2	-0.5	6.6
Cc1ccc(NC(=O)c2cc(NC(=O)c3ccco3)ccc2N2CCOCC2)cc1	-4.3	-1.0	42.4	-0.6	0.3
CCc1cccc2c(C(=O)COC(=O)c3ccccc3)c[nH]c12	-35.6	2.2	-0.4	1.7	-44.9
COc1ccc(NC(=O)Cn2nnc(-c3ccccc3NC(=O)c3ccco3)n2)cc1	-30.2	-3.6	81.7*	0.8	37.1
Cc1nn(-c2ccccc2)c2c1C(c1cccs1)C(C#N)=C(N)O2 (centres undefined)	5.2	-0.9	15.8	3.8	12.0
CCCc1cc(=O)[nH]c(SCC(=O)Nc2c(C)n(C)n(-c3ccccc3)c2=O)n1	16.0	0.0	.	0.2	9.7
Cc1cc(NC(=O)CC2CCCC2)n(-c2nc3ccccc3[nH]2)n1	-11.5	0.4	85.0*	13.2	1.8
